Key:
Glucocorticoid receptor [1] = target: T1, Glucocorticoid receptor (Homo sapiens, UniProt P04150); assay: Antagonist activity at glucocorticoid receptor in human HepG2 cells assessed as inhibition of dexamethasone-induced tyrosine amino transferase activity preincubated for 30 mins followed by dexamethasone addition measured after 20 hrs; type: cell-based
T1 sequence (P04150 whole entry): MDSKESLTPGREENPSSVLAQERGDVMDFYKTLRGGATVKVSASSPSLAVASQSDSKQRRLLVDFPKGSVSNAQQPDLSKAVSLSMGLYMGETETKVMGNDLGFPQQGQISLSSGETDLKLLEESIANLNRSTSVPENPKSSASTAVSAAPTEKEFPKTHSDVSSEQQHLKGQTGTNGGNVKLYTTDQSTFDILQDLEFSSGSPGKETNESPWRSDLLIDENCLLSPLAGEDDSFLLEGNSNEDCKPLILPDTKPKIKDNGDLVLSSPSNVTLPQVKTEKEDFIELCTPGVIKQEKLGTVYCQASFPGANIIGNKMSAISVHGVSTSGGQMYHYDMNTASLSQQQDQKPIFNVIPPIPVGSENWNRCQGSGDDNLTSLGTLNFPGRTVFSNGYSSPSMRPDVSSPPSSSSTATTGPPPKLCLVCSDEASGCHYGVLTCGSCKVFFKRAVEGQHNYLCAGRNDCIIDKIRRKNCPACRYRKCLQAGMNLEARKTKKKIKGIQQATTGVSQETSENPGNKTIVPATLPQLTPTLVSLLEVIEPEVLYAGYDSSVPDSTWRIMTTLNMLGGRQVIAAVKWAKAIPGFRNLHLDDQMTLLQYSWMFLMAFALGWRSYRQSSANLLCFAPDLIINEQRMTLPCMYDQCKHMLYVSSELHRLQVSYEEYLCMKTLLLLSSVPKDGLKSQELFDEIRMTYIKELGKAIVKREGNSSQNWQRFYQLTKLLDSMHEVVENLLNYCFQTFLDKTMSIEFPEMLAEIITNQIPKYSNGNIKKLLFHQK

Glucocorticoid receptor [2] = target: T1, Glucocorticoid receptor; assay: Displacement of fluormone GS Red from human glucocorticoid receptor after 4 hrs by fluorescence polarization assay
[3] = Cmax in Sprague-Dawley CD-1 rat plasma at 3 mg/kg, po administered as cassette dose via gavage measured up to 24 hrs by LC/MS analysis; type: ADME, organism-based; design: dose 3 mg/kg, route oral
Procedure, shortened: (§1)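 Three male Sprague Dawley CD-1 rats (220-250g) with jugular vein catheters; three test compounds plus a reference dosed together by oral gavage, 3mg/kg each, in DMSO:0.5% methylcellulose 10:90 (0.6mg/mL per compound), 5mL/kg. Plasma sampled pre-dose and at 0.25, 0.5, 1, 2, 4, 6, 8, 24 h; LC/MS.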

[4] = AUC in Sprague-Dawley CD-1 rat plasma at 3 mg/kg, po administered as cassette dose via gavage measured up to 24 hrs by LC/MS analysis; type: ADME, organism-based; design: time < 24 hr, dose 3 mg/kg, route oral; procedure, shortened: as §1
[5] = Cmax in Sprague-Dawley CD-1 rat plasma at 5 mg/kg, po administered through gavage measured up to 24 hrs by LC/MS analysis; type: ADME, organism-based; design: dose 5 mg/kg, route oral
Procedure, shortened: (§2)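 Jugular-catheterized male Sprague Dawley CD-1 rats (220-250g). Oral arm: five rats, 5mg/kg gavage, 1mg/mL in DMSO:0.5% methylcellulose 10:90, 5mL/kg, sampled pre-dose and 0.25-24 h. i.v. arm: three rats, 1mg/kg, 0.5mg/mL in DMSO:PEG400:propylene glycol 10:45:45, sampled pre-dose and 0.08-24 h. Plasma by LC/MS.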

[6] = AUC in Sprague-Dawley CD-1 rat plasma at 5 mg/kg, po administered through gavage measured up to 24 hrs by LC/MS analysis; type: ADME, organism-based; design: dose 5 mg/kg, time < 24 hr, route oral; procedure, shortened: as §2
[7] = Oral bioavailability in Sprague-Dawley CD-1 rat plasma at 5 mg/kg administered through gavage measured up to 24 hrs by LC/MS analysis; type: ADME, organism-based; procedure, shortened: as §2
[8] = Cmax in monkey plasma at 20 mg/kg, po measured up to 24 hrs by LC/MS analysis; type: ADME, organism-based, Macaca mulatta; design: dose 20 mg/kg, route oral; conditions: rhesus monkey
Procedure, shortened: (§3)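 Monkey i.v./p.o. study: oral 20mg/kg in 10% DMSO, 0.1% Tween 80, 0.5% hydroxypropylmethylcellulose in water; i.v. dose 1mg/kg.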

[9] = AUC in monkey plasma at 20 mg/kg, po measured up to 24 hrs by LC/MS analysis; type: ADME, organism-based, Macaca mulatta; design: dose 20 mg/kg, time < 24 hr, route oral; conditions: rhesus monkey; procedure, shortened: as §3
[10] = Oral bioavailability in monkey plasma at 20 mg/kg measured up to 24 hrs by LC/MS analysis; type: ADME, organism-based, Macaca mulatta; conditions: rhesus monkey; procedure, shortened: as §3

Compound | Ki (Glucocorticoid receptor [1]) [nM] | Ki (Glucocorticoid receptor [2]) [nM] | Cmax [3] [ng/mL] | AUC at 24 h [4] [ng·h/mL] | further results
Cn1nncc1S(=O)(=O)N1CC[C@H]2Cc3c(cnn3-c3ccc(F)cc3)C[C@]2(C(=O)c2cc(C(F)(F)F)ccn2)C1 | 120 | – | – | – | –
Cc1ccc(C(=O)[C@]23Cc4cnn(-c5ccc(F)cc5)c4C=C2CCN(S(=O)(=O)c2cccc(C)c2)C3)nc1 | 7.5 | 0.14 | – | – | –
Cc1cnc(C(=O)[C@]23Cc4cnn(-c5ccc(F)cc5)c4C=C2CCN(S(=O)(=O)c2ccc(F)c(F)c2)C3)s1 | 7.4 | 1.3 | 30 | 135 | –
Cn1cc(S(=O)(=O)N2CC[C@H]3Cc4c(cnn4-c4ccc(F)cc4)C[C@]3(C(=O)c3cc(C(F)(F)F)ccn3)C2)nn1 | 60 | – | – | – | –
Cn1cc(S(=O)(=O)N2CCC3=Cc4c(cnn4-c4ccc(F)cc4)C[C@]3(C(=O)c3cc(C(F)(F)F)ccn3)C2)nn1 | 9.7 | – | 91.5 | 450 | –
CCn1nccc1S(=O)(=O)N1CCC2=Cc3c(cnn3-c3ccc(F)cc3)C[C@]2(C(=O)c2cc(C(F)(F)F)ccn2)C1 | 10 | – | – | – | Cmax [5]: 511 ng/mL; AUC at 24 h [6]: 1530 ng·h/mL; bioavailability [7]: 52%; Cmax [8]: 20.8 ng/mL; AUC at 24 h [9]: 193 ng·h/mL; bioavailability [10]: 1.5%
O=C(c1ccccn1)[C@]12Cc3cnn(-c4ccc(F)cc4)c3C=C1CCN(S(=O)(=O)c1ccc(F)c(F)c1)C2 | – | – | 215 | 974 | –
O=C(c1nccs1)[C@]12Cc3cnn(-c4ccc(F)cc4)c3C=C1CCN(S(=O)(=O)c1ccc(F)c(F)c1)C2 | 37 | 0.23 | – | – | –
Cn1ncc(S(=O)(=O)N2CCC3=Cc4c(cnn4-c4ccc(F)cc4)C[C@]3(C(=O)c3cc(C(F)(F)F)ccn3)C2)n1 [NENOCORILANT] | 3.1 | – | 255 | 860 | –
N#Cc1cccc(S(=O)(=O)N2CCC3=Cc4c(cnn4-c4ccc(F)cc4)C[C@]3(C(=O)c3ccccn3)C2)c1 | – | – | 140 | 239 | –
Cc1ccnc(C(=O)[C@]23Cc4cnn(-c5ccc(F)cc5)c4C=C2CCN(S(=O)(=O)c2cccc(C(F)(F)F)c2)C3)c1 | 5.1 | 0.21 | – | – | –
O=C(c1cc(C(F)(F)F)ccn1)[C@]12Cc3cnn(-c4ccc(F)cc4)c3C=C1CCN(S(=O)(=O)c1cn[nH]c1)C2 | 7.6 | – | – | – | –
Cn1ncc(S(=O)(=O)N2CC[C@H]3Cc4c(cnn4-c4ccc(F)cc4)C[C@]3(C(=O)c3cc(C(F)(F)F)ccn3)C2)n1 [EXICORILANT] | 12 | – | – | – | Cmax [5]: 1260 ng/mL; AUC at 24 h [6]: 9420 ng·h/mL; bioavailability [7]: 100%
CCc1ccnc(C(=O)[C@]23Cc4cnn(-c5ccc(F)cc5)c4C=C2CCN(S(=O)(=O)c2cccc(C#N)c2)C3)c1 | 1.7 | 0.19 | – | – | –
CCn1cc(S(=O)(=O)N2CCC3=Cc4c(cnn4-c4ccc(F)cc4)C[C@]3(C(=O)c3cc(C(F)(F)F)ccn3)C2)cn1 | 4.6 | – | 126 | 701 | –
Cc1ccnc(C(=O)[C@]23Cc4cnn(-c5ccc(F)cc5)c4C=C2CCN(S(=O)(=O)c2ccc(C(F)(F)F)c(F)c2)C3)c1 | 7.5 | 0.42 | 48 | 173 | –
N#Cc1cccc(S(=O)(=O)N2CCC3=Cc4c(cnn4-c4ccc(F)cc4)C[C@]3(C(=O)c3cc(C(F)(F)F)ccn3)C2)c1 | 4.8 | 0.32 | 20 | 49 | –
Cc1cnc(C(=O)[C@]23Cc4cnn(-c5ccc(F)cc5)c4C=C2CCN(S(=O)(=O)c2ccc(Cl)c(Cl)c2)C3)s1 | 7.4 | 0.32 | 30 | 135 | –
Cn1ccc(S(=O)(=O)N2CCC3=Cc4c(cnn4-c4ccc(F)cc4)C[C@]3(C(=O)c3cc(C(F)(F)F)ccn3)C2)n1 | 6.6 | – | 291 | 863 | Cmax [5]: 510 ng/mL; AUC at 24 h [6]: 986 ng·h/mL; bioavailability [7]: 68%
Cn1nncc1S(=O)(=O)N1CCC2=Cc3c(cnn3-c3ccc(F)cc3)C[C@]2(C(=O)c2cc(C(F)(F)F)ccn2)C1 | 31 | – | – | – | –

From ChEMBL document CHEMBL4049426, “Identification of the Clinical Candidate (R)-(1-(4-Fluorophenyl)-6-((1-methyl-1H-pyrazol-4-yl)sulfonyl)-4,4a,5,6,7,8-hexahydro-1H-pyrazolo[3,4-g]isoquinolin-4a-yl)(4-(trifluoromethyl)pyridin-2-yl)methanone (CORT125134): A Selective Glucocorticoid Receptor (GR) Antagonist” (J Med Chem, 2017)
